Source: ChEMBL document CHEMBL4014326, “Discovery of an Orally Bioavailable Benzimidazole Diacylglycerol Acyltransferase 1 (DGAT1) Inhibitor That Suppresses Body Weight Gain in Diet-Induced Obese Dogs and Postprandial Triglycerides in Humans” (J Med Chem, 2017)
Converted amounts (≈) assume the structure as drawn. The source made the active and inactive calls. The rule behind the calls is not given here.

What was measured:
[1] = Ratio of IC50 for DGTA1 in mouse C2C12 cells to IC50 for recombinant human His6-tagged DGAT1; type: cell-based
In short: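 Ratio of the C2C12 cellular IC50 to the enzymatic IC50. Enzyme assay: Sf9 membranes expressing human His6-DGAT1 with 50 µM diolein and 50 µM oleoyl-CoA in 50 mM HEPES pH 7.5, 5 mM MgCl2 and 10% ethanol, 30 min at room temperature. Triolein was read by LC-MS/MS, with a 10-point, 3-fold dose response run in duplicate.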

Rattus norvegicus = species: Rattus norvegicus; test: Antiobesity activity in rat assessed as suppression of postprandial triglyceride levels; type: functional
Canis familiaris [2] = test: Antiobesity activity in fasted Beagle dog assessed as postprandial triglyceride AUC in plasma at 1 mg/kg administered via oral gavage prior to 30 mins of […] measured after 4 hrs (reference value: 35400 +/- 8863 mg/dL.min); type: functional, organism-based; design: dose 1 mg/kg, time < 4 hr; conditions: Canis lupus familiaris
Homo sapiens = test: Antiobesity activity in high fat-fed human assessed as suppression of postprandial plasma triglyceride level compound administered as single oral dose; type: functional
In short: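 Randomized, double-blind, placebo-controlled single ascending dose study in overweight or obese healthy adults aged 18-55. Single oral doses of 5-600 mg (n = 8 per dose) or placebo (n = 12) were given. About 1 h after dosing, subjects ate a ~1000 kcal, 55% fat test meal, and plasma triglycerides were compared against an untreated baseline meal test monitored for 9 h.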

[3] = Drug level in human hepatocytes treated with [3H]-3-(4-(6-(5-(4-Methoxyphenyl)-1,3,4-oxadiazol-2-yl)-1H-benzo[d]imidazol-2-yl)-3,5-dimethylphenyl)-2,2-dimethylpropanoic acid at 12.5 uM after 18 hrs; type: ADME, cell-based, Hepatocyte
In short: (§1)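 [3H]-labelled compound (12.5 µM) was incubated for 18 h with rat, dog, monkey or human hepatocytes, and metabolites were profiled.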

[4] = Drug level in monkey hepatocytes treated with [3H]-3-(4-(6-(5-(4-Methoxyphenyl)-1,3,4-oxadiazol-2-yl)-1H-benzo[d]imidazol-2-yl)-3,5-dimethylphenyl)-2,2-dimethylpropanoic acid at 12.5 uM after 18 hrs; type: ADME, cell-based, Macaca mulatta, Hepatocyte; conditions: rhesus monkey; in short: as §1
[5] = Drug level in rat hepatocytes treated with [3H]-3-(4-(6-(5-(4-Methoxyphenyl)-1,3,4-oxadiazol-2-yl)-1H-benzo[d]imidazol-2-yl)-3,5-dimethylphenyl)-2,2-dimethylpropanoic acid at 12.5 uM after 18 hrs; type: ADME, cell-based, Hepatocyte; in short: as §1
[6] = Drug level in dog hepatocytes treated with [3H]-3-(4-(6-(5-(4-Methoxyphenyl)-1,3,4-oxadiazol-2-yl)-1H-benzo[d]imidazol-2-yl)-3,5-dimethylphenyl)-2,2-dimethylpropanoic acid at 12.5 uM after 18 hrs; type: ADME, cell-based, Canis lupus familiaris, Hepatocyte; in short: as §1
[7] = Plasma concentration in high fat diet-fed dog at 5 mg/kg, po administered via gelatin capsule after 90 mins
[8] = Plasma concentration in high fat diet-fed dog at 5 mg/kg, po qd administered via gavage measured after twenty-ninth dose; type: ADME, organism-based, Canis lupus familiaris
Plasma = test: Unbound concentration in dog plasma at 5 mg/kg, po after 24 hrs; type: ADME, organism-based, Canis lupus familiaris; conditions: in vivo
Canis familiaris [9] = test: Antiobesity activity in high fat diet-fed dog assessed as reduction in body weight gain at 5 mg/kg, po qd administered via gelatin capsule after 21 days relative to vehicle control; design: scale not given: the % may be the effect or the level left
[10] = AUC (0 to 24 hrs) in dog plasma at 5 mg/kg, po after 24 hrs; type: ADME, organism-based, Canis lupus familiaris; design: time < 24 hr, dose 5 mg/kg, route oral
[11] = Protein binding in dog plasma at 5 mg/kg, po after 24 hrs; type: ADME, organism-based, Canis lupus familiaris; conditions: read-out: PPB (converted)
[12] = AUC (0 to 8 hrs) in Sprague-Dawley rat at 1mg/kg, iv by LC/MS/MS analysis; type: ADME, organism-based; design: time < 8 hr, dose 1 mg/kg, route intravenous; conditions: in vivo
In short: (§2)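 Male Sprague-Dawley rats, 200-300 g, dosed iv (n = 2) or po (n = 3) as solutions in NMP/PG or PEG400/ETPGS vehicles. Blood was taken from a jugular vein catheter at 0.083 (iv only), 0.25, 0.5, 1, 2, 4, 6 and 8 h into EDTA tubes, and plasma was analysed by LC-MS/MS. Values are means ± SD.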

[13] = Clearance in Sprague-Dawley rat at 1 mg/kg, iv by LC/MS/MS analysis; type: ADME, organism-based; conditions: in vivo; in short: as §2
[14] = Solubility of the compound at pH 6.8 after 24 hrs; type: physicochemical; conditions: buffer
In short: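 Solubility was measured in pH 6.8 buffer after 24 h incubation.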

[15] = Cmax in Sprague-Dawley rat at 3 mg/kg, po by LC/MS/MS analysis; type: ADME, organism-based; design: dose 3 mg/kg, route oral; conditions: in vivo; in short: as §2
[16] = Volume of distribution at steady state in Sprague-Dawley rat at 1 mg/kg, iv by LC/MS/MS analysis; type: ADME, organism-based; conditions: in vivo, read-out: Vdss; in short: as §2
[17] = Oral bioavailability in Sprague-Dawley rat at 3 mg/kg by LC/MS/MS analysis; type: ADME, organism-based; conditions: in vivo; in short: as §2
[18] = Tmax in Sprague-Dawley rat 3 mg/kg, po by LC/MS/MS analysis; type: ADME, organism-based; conditions: in vivo; in short: as §2
[19] = Permeability across apical to basolateral side in human Caco2 cells; type: ADME, cell-based; conditions: Caco-2, read-out: permeability
In short: (§3)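 Caco-2 monolayer permeability was measured in the A-B and B-A directions, and the efflux ratio was taken as B-A/A-B.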

[20] = AUC (0 to 8 hrs) in Sprague-Dawley rat at 3 mg/kg, po by LC/MS/MS analysis; type: ADME, organism-based; design: dose 3 mg/kg, time < 8 hr, route oral; conditions: in vivo; in short: as §2
[21] = target: T1, Diacylglycerol O-acyltransferase 1 (Mus musculus, UniProt Q9Z2A7); test: Inhibition of DGTA1 in mouse C2C12 cells assessed as inhibition of triglyceride formation after 2 hrs by LC/MS/MS analysis; type: cell-based
T1 sequence (Q9Z2A7 whole entry): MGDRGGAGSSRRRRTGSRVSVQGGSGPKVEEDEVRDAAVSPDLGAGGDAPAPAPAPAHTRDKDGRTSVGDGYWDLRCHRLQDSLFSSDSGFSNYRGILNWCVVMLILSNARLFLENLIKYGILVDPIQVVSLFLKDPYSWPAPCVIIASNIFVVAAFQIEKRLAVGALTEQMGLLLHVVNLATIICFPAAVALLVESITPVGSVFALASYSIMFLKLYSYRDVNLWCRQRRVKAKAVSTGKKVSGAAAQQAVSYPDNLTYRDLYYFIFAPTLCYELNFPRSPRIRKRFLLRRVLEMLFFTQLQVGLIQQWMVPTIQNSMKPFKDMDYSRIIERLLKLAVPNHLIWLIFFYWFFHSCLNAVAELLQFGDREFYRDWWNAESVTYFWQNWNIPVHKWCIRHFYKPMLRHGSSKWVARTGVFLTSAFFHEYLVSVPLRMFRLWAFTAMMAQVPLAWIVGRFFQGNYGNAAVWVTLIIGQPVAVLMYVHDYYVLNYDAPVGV
In short: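 C2C12 cells were seeded in DMEM with 5 mM glucose and 10% FBS for 18 h at 37 °C. Medium was then replaced with DMEM, 5 mM glucose and 250 µM oleate-BSA plus inhibitor (0.5% DMSO final) for 2 h at 37 °C. Cells were extracted with butanol containing tripalmitolein internal standard and triglyceride was read by LC-MS/MS. An 11-point, 3-fold dose response was run in quadruplicate.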

[22] = Permeability across basolateral to apical side in human Caco2 cells; type: ADME, cell-based; conditions: Caco-2, read-out: permeability; in short: as §3
[23] = Half life in Sprague-Dawley rat at 1 mg/kg, iv by LC/MS/MS analysis; type: ADME, organism-based; conditions: in vivo; in short: as §2
[24] = AUC (0 to 8 hrs) in Sprague-Dawley rat at 5 mg/kg, po by LC/MS/MS analysis; type: ADME, organism-based; design: dose 5 mg/kg, time < 8 hr, route oral; conditions: in vivo; in short: as §2
[25] = Cmax in Sprague-Dawley rat at 5 mg/kg, po by LC/MS/MS analysis; type: ADME, organism-based; design: dose 5 mg/kg, route oral; conditions: in vivo; in short: as §2
[26] = Oral bioavailability in Sprague-Dawley rat at 5 mg/kg by LC/MS/MS analysis; type: ADME, organism-based; conditions: in vivo; in short: as §2
[27] = Tmax in Sprague-Dawley rat 5 mg/kg, po by LC/MS/MS analysis; type: ADME, organism-based; conditions: in vivo; in short: as §2

SMILES: Cc1cc(CCC(=O)O)cc(C)c1-c1nc2ccc(C(=O)Nc3ccc(C(C)(C)C)cc3)cc2[nH]1
- Ratio IC50 [1]: 10

SMILES: COc1ccc(-c2nnc(-c3ccc4nc(-c5c(C)cc(CC(C)(C)C(=O)O)cc5C)[nH]c4c3)o2)cc1
- Activity (Rattus norvegicus): Active
- AUC (Canis familiaris [2]): 308000 ng·h/mL
- Activity (Homo sapiens): Dose-dependent effect
- Ratio IC50 [1]: 9

SMILES: Cc1cc(CC(C)(C)C(=O)O)cc(C)c1-c1nc2ccc(-c3nnc(-c4ccc(O)cc4)o3)cc2[nH]1
- Drug metabolism [3]: Metabolite_Detected
- Drug metabolism [4]: Metabolite_Detected
- Drug metabolism [5]: Metabolite_Detected
- Drug metabolism [6]: Metabolite_Detected

SMILES: COc1ccc(-c2nnc(-c3ccc4nc(-c5c(C)cc(CC(C)(C)C(=O)O)cc5C)[nH]c4c3)o2)cc1.[Na+]
- concentration at 1.5 h [7]: 738 nM
- concentration at 29 days [8]: 930 nM
- Cp(f) (Plasma): 2 nM
- Activity (Canis familiaris [9]): 11%
- AUC(0-t) at 24 h [10]: 5.27 µM·h
- fraction unbound at 24 h [11]: 0.009

SMILES: Cc1cc(CC(C)(C)C(=O)O)cc(C)c1-c1nc2ccc(C(=O)Nc3ccc4ccccc4n3)cc2[nH]1
- AUC(0-t) at 8 h [12]: 6.11 µM·h
- clearance [13]: 5.5 mL/min/kg
- solubility at 24 h [14]: 8 µM (≈ 3.94 µg/mL)
- Cmax [15]: 1720 nM
- Vd [16]: 0.4 L/kg
- bioavailability [17]: 23%
- Tmax [18]: 30 min
- Papp A→B [19]: 3.5 ×10⁻⁶ cm/s
- AUC(0-t) at 8 h [20]: 4.23 µM·h
- IC50 [21]: 0.954 µM
- Papp B→A [22]: 12.4 ×10⁻⁶ cm/s
- half-life [23]: 48 min

SMILES: Cc1cc(CCC(=O)O)cc(C)c1-c1nc2ccc(C(=O)Nc3ccc4ccccc4n3)cc2[nH]1
- AUC(0-t) at 8 h [12]: 5.23 µM·h
- clearance [13]: 6.9 mL/min/kg
- Vd [16]: 0.4 L/kg
- AUC(0-t) at 8 h [24]: 0.405 µM·h
- Cmax [25]: 333 nM
- Papp A→B [19]: 1.4 ×10⁻⁶ cm/s
- bioavailability [26]: 2%
- IC50 [21]: 0.913 µM
- Tmax [27]: 24 min
- Papp B→A [22]: 14.1 ×10⁻⁶ cm/s
- half-life [23]: 102 min

SMILES: COc1ccc(-c2nnc(-c3ccc4nc(-c5c(C)cc(CC(C)(C)C(=O)O[C@@H]6O[C@H](C(=O)O)[C@@H](O)[C@H](O)[C@H]6O)cc5C)[nH]c4c3)o2)cc1
- Drug metabolism [3]: Metabolite_Detected
- Drug metabolism [4]: Metabolite_Detected
- Drug metabolism [5]: Metabolite_Detected
- Drug metabolism [6]: Metabolite_Detected

SMILES: COc1ccc(-c2nnc(-c3ccc4nc(-c5c(C)cc(CCC(=O)O)cc5C)[nH]c4c3)o2)cc1
- AUC(0-t) at 8 h [12]: 1.69 µM·h
- clearance [13]: 21 mL/min/kg
- Cmax [15]: 40 nM
- Vd [16]: 0.7 L/kg
- bioavailability [17]: 2%
- Tmax [18]: 30 min
- Papp A→B [19]: 1.4 ×10⁻⁶ cm/s
- AUC(0-t) at 8 h [20]: 0.103 µM·h
- IC50 [21]: 0.181 µM
- Papp B→A [22]: 9.2 ×10⁻⁶ cm/s
- half-life [23]: 96 min
